The values below come from PMC4377729 (Theranostics, 2015).

Data set [1] is classed as in vivo. The following applies: 10 nmol (0.4 mg/kg) intravenously, mice, 4 h post-injection. The gist of the method: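 Nude mice (about 25 g) were anesthetized with ip ketamine/xylazine, given 10 nmol (0.4 mg/kg) conjugate iv in saline, and imaged 4 h later. Excitation was 745-779 nm light at 14 mW cm-2, with 800-848 nm emission and fixed exposure. SBR is tissue signal over neighbouring muscle or skin. For biodistribution, mice were killed at 30-240 min and organs resected and imaged; n ≥ 3 per time point.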

For data set [2] the following is noted: in DMSO; cited from earlier work.
The conditions of data set [3]: previously reported; cited from earlier work.

As for `CC1(C)C(/C=C/C2=C(Oc3ccc(S(=O)(=O)O)cc3)C(=C/C=C3/N(CCCCS(=O)(=O)O)c4ccc(S(=O)(=O)[O-])cc4C3(C)C)/CCC2)=[N+](CCCCCC(=O)O)c2ccc(S(=O)(=O)O)cc21` [CW800], the “location of NIR fluorescence signal / tissue uptake (in words)” value in data set [1] was “elevated nonspecific background signals in the liver and skin”.

Take `CC1(C)C(/C=C/C=C/C=C/C=C2\N(CCCCS(=O)(=O)[O-])c3ccc4ccccc4c3C2(C)C)=[N+](CCCCS(=O)(=O)[O-])c2ccc3ccccc3c21.[Na+]` [ICG]: the “QY of calibration standard” value in data set [2] is 13%.

With `CC1(C)C(/C=C/C2=C(Oc3ccc(CCC(=O)NCCC(O)(P(=O)([O-])O)P(=O)(O)O)cc3)C(=C\C=C3/N(CCCCS(=O)(=O)O)c4ccc(S(=O)(=O)O)cc4C3(C)C)/CCC2)=[N+](CCCCS(=O)(=O)O)c2ccc(S(=O)(=O)O)cc21` (stereo not drawn) [Pam78], the “binding to hydroxyapatite (HA) in vitro and in vivo (in words)” value in data set [3] is “rapid and specific binding to hydroxyapatite (HA) in vitro and in vivo”.
